The values that follow come from ChEMBL document CHEMBL1131303, “New cyclooxygenase-2/5-lipoxygenase inhibitors. 2. 7-tert-butyl-2,3-dihydro-3,3-dimethylbenzofuran derivatives as gastrointestinal safe antiinflammatory and analgesic agents: variations of the dihydrobenzofuran ring” (J Med Chem, 1998).

The species entered for test [1] is Mus musculus. Briefly: The compound was tested for effective dose for reduction in phenylquinone-induced abdominal constriction. The class given is functional. Particulars: Abdomen. The procedure, abridged:
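Phenylquinone-induced abdominal constriction assay run as an oral dose-response study. The ED50 was derived from reduction of constrictions.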

For test [2], the system named is Mus musculus. Briefly: The compound was tested for reduction in phenylquinone-induced abdominal constriction and is expressed in % reduction at a po (per oral) dose of 70 mg/kg. The class given is functional, Abdomen. The procedure, abridged:
(§1)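 Phenylquinone-induced abdominal constriction analgesia assay. A single oral screening dose of 70 mg/kg was given, and the read-out is percent reduction in constrictions versus control. Tebufelone and naproxen served as reference agents.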

Test [3] is filed under the species Mus musculus. Description: The compound was tested for reduction in phenylquinone-induced abdominal constriction. To be noted: Abdomen. The class given is functional.
The test system of another test is Rattus norvegicus. Briefly: Carrageenan paw edema index (CPE index) as ratio of the reduction in paw volume of tested compound relative to the compound tebufelone at peroral dose of 50 mg/kg. The class given is functional. To be noted: route oral. On the technique in general: The carrageenan paw model is a standard test of acute inflammation.
Test [4] addresses Prostaglandin G/H synthase 1 (Homo sapiens, UniProt P23219). Description: Inhibition of Prostaglandin G/H synthase 1 (COX-1). In a few lines: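 Isolated human COX-1 enzyme from platelets. Duplicate samples were each tested in duplicate, and IC50 values were determined.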
Test [5] addresses T1, Prostaglandin G/H synthase 2 (Homo sapiens, UniProt P35354).
T1 sequence (P35354 whole entry): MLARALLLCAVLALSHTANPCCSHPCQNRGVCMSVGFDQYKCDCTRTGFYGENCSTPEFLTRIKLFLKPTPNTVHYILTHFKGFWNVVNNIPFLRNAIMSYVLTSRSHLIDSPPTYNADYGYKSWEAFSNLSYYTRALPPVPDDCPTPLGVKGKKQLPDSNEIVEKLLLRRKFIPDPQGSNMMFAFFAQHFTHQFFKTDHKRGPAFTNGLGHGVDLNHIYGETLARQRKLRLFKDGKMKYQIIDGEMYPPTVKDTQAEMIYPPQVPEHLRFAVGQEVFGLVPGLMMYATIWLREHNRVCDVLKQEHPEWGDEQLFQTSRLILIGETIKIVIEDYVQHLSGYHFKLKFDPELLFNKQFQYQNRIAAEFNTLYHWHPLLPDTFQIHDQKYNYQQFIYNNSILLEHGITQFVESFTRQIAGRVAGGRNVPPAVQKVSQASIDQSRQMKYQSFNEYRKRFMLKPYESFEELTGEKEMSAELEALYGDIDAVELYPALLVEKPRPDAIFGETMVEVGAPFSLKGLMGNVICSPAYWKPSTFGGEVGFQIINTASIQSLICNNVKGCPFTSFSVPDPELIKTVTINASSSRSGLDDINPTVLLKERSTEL

The target in test [6] is T2, Polyunsaturated fatty acid 5-lipoxygenase (Rattus norvegicus, UniProt P12527).
T2 sequence (P12527 whole entry): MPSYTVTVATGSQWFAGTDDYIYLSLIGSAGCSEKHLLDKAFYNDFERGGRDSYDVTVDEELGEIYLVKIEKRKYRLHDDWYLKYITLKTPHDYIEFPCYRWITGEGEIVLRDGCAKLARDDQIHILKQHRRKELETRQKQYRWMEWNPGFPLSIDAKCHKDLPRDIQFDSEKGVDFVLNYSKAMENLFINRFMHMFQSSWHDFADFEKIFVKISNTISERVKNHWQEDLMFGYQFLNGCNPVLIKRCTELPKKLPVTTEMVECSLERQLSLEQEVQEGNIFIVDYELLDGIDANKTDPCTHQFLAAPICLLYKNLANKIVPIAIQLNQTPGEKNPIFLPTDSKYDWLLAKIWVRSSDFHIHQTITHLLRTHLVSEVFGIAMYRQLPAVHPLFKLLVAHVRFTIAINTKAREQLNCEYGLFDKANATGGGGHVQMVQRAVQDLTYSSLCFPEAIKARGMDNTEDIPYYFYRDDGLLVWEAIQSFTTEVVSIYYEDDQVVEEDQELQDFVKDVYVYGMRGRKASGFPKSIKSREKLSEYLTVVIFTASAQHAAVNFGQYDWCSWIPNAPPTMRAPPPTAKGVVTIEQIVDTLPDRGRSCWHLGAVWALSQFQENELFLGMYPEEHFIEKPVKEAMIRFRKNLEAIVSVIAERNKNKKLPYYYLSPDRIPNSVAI
Briefly: Inhibition of 5-lipoxygenase (LOX)in RBL cells. Format: cell-based.

The test system of test [7] is Mus musculus. Briefly: The compound was tested for reduction in phenylquinone-induced abdominal constriction and is expressed in % reduction at a po (per pral) dose of 70 mg/kg. The class given is functional, Abdomen. The procedure, abridged: as §1

SMILES strings stand for the structures.

Prostaglandin G/H synthase 1, sequence (P23219 whole entry): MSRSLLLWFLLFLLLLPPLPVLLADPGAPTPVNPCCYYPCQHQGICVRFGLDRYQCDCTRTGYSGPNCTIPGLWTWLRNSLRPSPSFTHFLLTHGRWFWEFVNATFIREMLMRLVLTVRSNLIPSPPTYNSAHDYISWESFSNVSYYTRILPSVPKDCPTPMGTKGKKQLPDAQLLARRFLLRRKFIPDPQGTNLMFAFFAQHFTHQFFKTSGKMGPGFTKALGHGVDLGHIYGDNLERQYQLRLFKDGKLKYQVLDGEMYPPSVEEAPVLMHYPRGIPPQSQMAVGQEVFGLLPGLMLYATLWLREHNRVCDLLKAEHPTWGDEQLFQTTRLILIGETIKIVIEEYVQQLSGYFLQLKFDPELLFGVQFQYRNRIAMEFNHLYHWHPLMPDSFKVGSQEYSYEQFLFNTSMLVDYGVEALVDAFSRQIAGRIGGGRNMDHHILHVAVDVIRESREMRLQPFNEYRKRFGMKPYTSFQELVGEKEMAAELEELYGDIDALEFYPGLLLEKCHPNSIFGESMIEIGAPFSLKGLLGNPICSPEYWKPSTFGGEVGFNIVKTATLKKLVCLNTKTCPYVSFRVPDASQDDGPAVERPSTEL

What is called ED50 is the midpoint of the dose-response relation. A high value points to weaker potency. In turn, `CC(C)(C)c1cc(C(=O)CCCC2CC2)cc2c1OCC2(C)C` showed an ED50 in the test listed under Mus musculus [1] of 11 mg/kg.

`CCCCC(=O)c1cc(C(C)(C)C)c2c(c1)C(C)(C)CO2`: the Reduction in the test on Mus musculus [2] is on record as 38%.

In the test listed under Mus musculus [3], `CCCC(=O)c1cc(C(C)(C)C)c2c(c1)C(C)(C)CO2` registered a 50% effective dose (ED50) of 21 mg/kg.

For `CC(C)(O)CC(=O)c1cc(C(C)(C)C)c2c(c1)C(C)(C)CO2`, the CPE index in the test with Rattus norvegicus was 0.49.

For `CC(C)(C)c1cc(C(=O)CCCC2CC2)cc2c1SCC2(C)C`, the CPE index in the test with Rattus norvegicus amounted to 0.74.

For `C#CCCCC(=O)c1cc2c(c(C(C)(C)C)c1)OCC2`, the Reduction in the test on Mus musculus [2] stood at 67%. Moreover, in the test on Rattus norvegicus, the CPE index is on record as 0.84.

For the compound `CCCCC(=O)c1cc(C(C)(C)C)c2c(c1)C(C)(C)CCN2`, in the test on Rattus norvegicus, the CPE index is 0.02.

`O=C(CCCC1CC1)c1ccc2c(c1)CCO2`: the CPE index in the test with Rattus norvegicus turned out to be 0.13.

As to `CCCCC(=O)c1cc(C(C)(C)C)c2c(c1)C(C)(C)CCO2`, the CPE index in the test with Rattus norvegicus was found to be 0.69. In the test filed under Mus musculus [1], this compound returned a 50% effective dose (ED50) of 53 mg/kg.

As to `CCCCC(=O)c1ccc2c(c1)CCO2`, the CPE index with Rattus norvegicus came out at 0.

The IC50 is the concentration that inhibits the measured activity by half. Low values mean higher potency, high ones lower potency. As to `CC1(C)COc2ccc(C(=O)CCCC3CC3)cc21`, the CPE index in the test with Rattus norvegicus is 0.5. Moreover, the IC50 in test [4] worked out at 25 µM; in test [5] it was 8 µM.

As for `CCCC(=O)c1ccc2c(c1)C(C)(C)CO2`, the CPE index in the test with Rattus norvegicus is 0.31.

For the compound `CCCC(=O)c1cc(C(C)(C)C)c2c(c1)C(C)(C)CS2`, in the test with Rattus norvegicus, the CPE index amounted to 1.04. Moreover, the IC50 was found to be 1.5 µM in test [4] and 0.15 µM in test [5]. The compound also returned a median effective dose (ED50) in the test filed under Mus musculus [1] of 74 mg/kg.

`CC(C)(C)c1cc(C(=O)CCCC2CC2)cc2c1NCCC2(C)C`: the CPE index in the test on Rattus norvegicus is on record as 0.

Regarding `CCCCC(=O)c1cc2c(c(C(C)(C)C)c1)OCC2`, in the test on Rattus norvegicus, the CPE index amounted to 0.69. For the same compound, the ED50 in the test listed under Mus musculus [1] is 0.6 mg/kg.

`CN1CC(C)(C)c2cc(C(=O)CCCC3CC3)cc(C(C)(C)C)c21`: the CPE index in the test with Rattus norvegicus came out at 0.36.

For `CCc1cc(C(=O)CCCC2CC2)cc2c1OCC2(C)C`, the values for the IC50 in test [6], in test [4] and in test [5] were 18 µM, 20 µM and 5 µM, respectively.

Consider `CCCCC(=O)c1cc(C(C)(C)C)c2c(c1)C(C)(C)CCN2C`, for which the CPE index in the test on Rattus norvegicus was 0.42. Besides, the values for the 50% inhibitory concentration (IC50) in test [4] and in test [5] were 2 µM and 0.3 µM, respectively.

In the case of `CC(C)(C)c1cc(C(=O)CCCC2CC2)cc2c1OCCC2(C)C`, the half-inhibitory concentration (IC50) in test [6] worked out at 8 µM; in test [4], 20 µM; in test [5], 3 µM. Also, the Reduction in the test with Mus musculus [2] is 10%. Also, in the test on Rattus norvegicus, the CPE index worked out at 0.57.

Take `CC(C)(C)c1cc(C(=O)CCCC2CC2)cc2c1OCCC2`: the CPE index in the test on Rattus norvegicus was determined as 0.05.

As to `CCCCC(=O)c1cc2c(c(C(C)(C)C)c1)OCCC2`, the CPE index with Rattus norvegicus is 0.21.

As to `CC(C)(O)CC(=O)c1cc2c(c(C(C)(C)C)c1)OCC2`, in the test with Rattus norvegicus, the CPE index was determined as 0.98. This compound also displayed an ED50 in the test filed under Mus musculus [1] of 21 mg/kg.

As for `CC(C)(O)CC(=O)c1cc2c(c(C(C)(C)C)c1)OCCC2`, the Reduction in the test on Mus musculus [2] came to 50%. In the test with Rattus norvegicus, the CPE index is given as 0.7.

In the case of `C#CCCCC(=O)c1cc2c(c(C(C)(C)C)c1)OCCC2`, the Reduction with Mus musculus [2] is 79%. In addition, the CPE index with Rattus norvegicus is given as 1.04.

Take `CC(C)(O)CC(=O)c1cc(C(C)(C)C)c2c(c1)C(C)(C)CCO2`: the CPE index in the test on Rattus norvegicus turned out to be 0.48.

Compound `C#CCCCC(=O)c1cc(C(C)(C)C)c2c(c1)C(C)(C)CCO2` had a Reduction with Mus musculus [2] of 46%. The CPE index with Rattus norvegicus was determined as 0.57.

Consider `CCCCC(=O)c1cc(C(C)(C)C)c2c(c1)C(C)(C)CCS2`, for which the CPE index in the test with Rattus norvegicus was 0.86. Also, the IC50 in test [4] and in test [5] was 0.4 µM in each case. In the test on Mus musculus [7], this compound returned a Reduction of 17%.

On to `CC(C)(O)CC(=O)c1ccc2c(c1)C(C)(C)CO2`, for which the CPE index with Rattus norvegicus worked out at 0.39.

In the test on Mus musculus [2], `CCCC(=O)c1cc(C(C)(C)C)c2c(c1)C(C)(CC)CO2` (stereo not given) registered a Reduction of 45%. Further, the CPE index with Rattus norvegicus came to 0.68.

Consider `CC(C)(C)c1cc(C(=O)CCCC2CC2)cc2c1OCC2`, for which the results for the IC50 in test [6], in test [4] and in test [5] were 12 µM, 5 µM and 15 µM, respectively. The CPE index in the test on Rattus norvegicus is listed as 0.5. In addition, in the test listed under Mus musculus [1], the ED50 was 6 mg/kg.

With `CC1(C)COc2c(C3CCCC3)cc(C(=O)CCCC3CC3)cc21`, the CPE index in the test on Rattus norvegicus is given as 0.27. The IC50 is over 100 µM in test [4] and 20 µM in test [5].

For the compound `CN1CCC(C)(C)c2cc(C(=O)CCCC3CC3)cc(C(C)(C)C)c21`, the CPE index in the test on Rattus norvegicus amounted to 0.37.

`COc1ccc2cc([C@H](C)C(=O)O)ccc2c1` [NAPROXEN] showed a median effective dose (ED50) in the test filed under Mus musculus [3] of 1.3 mg/kg. Also, in the test on Rattus norvegicus, the CPE index came to 1.06.

Consider `C#CCCCC(=O)c1cc(C(C)(C)C)c(O)c(C(C)(C)C)c1` [TEBUFELONE], for which it took a dose of 26 mg/kg to reach the 50% effect level in the test listed under Mus musculus [3] (ED50).
